MrgX1 antagonist = antagonists of human MrgX1 receptor, primary screen, HEK293 cells, Fluo-4 calcium flux; AID 588676, 2011; BAM8-22 antagonism; stronger effect = lower value; B-score at 10 µM; Mas-related G-protein coupled receptor member X1 (Homo sapiens), Q96LB2; actives 1.3% (n = 310,000);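 active = calcium-response B-score plate-corrected more than 3 library SD below zero, starting fluorescence within 5 deviations, no agonist response on first addition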;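 note: peak minus trough fluorescence over baseline after final BAM8-22 challenge near maximal dose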
Target sequence (Q96LB2 whole entry, looked up): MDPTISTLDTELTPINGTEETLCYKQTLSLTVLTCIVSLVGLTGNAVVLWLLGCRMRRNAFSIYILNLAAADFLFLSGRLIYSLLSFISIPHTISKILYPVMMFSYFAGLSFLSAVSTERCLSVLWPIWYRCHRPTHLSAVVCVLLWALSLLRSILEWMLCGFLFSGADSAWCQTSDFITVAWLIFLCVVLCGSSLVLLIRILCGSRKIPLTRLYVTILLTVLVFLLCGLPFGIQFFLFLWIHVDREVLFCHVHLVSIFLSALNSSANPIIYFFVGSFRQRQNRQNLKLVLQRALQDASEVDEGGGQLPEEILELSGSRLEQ
RGS4 pot = RGS4 potentiators or activators, primary screen, cell-based, HEK293 M3R inducible RGS4, calcium flux; carbachol calcium flux Fluo4; stronger effect = lower value; B-score at 10 µM; actives 0.92% (n = 310,000);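 active = B-score of the integrated calcium signal more than 4 SD below the library mean, with starting fluorescence not abnormally high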;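 note: negative B-score means reduced calcium response which marks RGS4 activation or potentiation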
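test system = HEK293 cells with stable M3R and inducible RGS4 | schedule = recording 10 s baseline at 1 Hz, 100 s post-agonist | technique = Fluo4-AM (2 µM) calcium-flux fluorescence, kinetic read | measure = Agonist-evoked peak-minus-minimum fluorescence over baseline, integrated ratio, B score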
MrgX1 ag = agonists of human MrgX1 receptor, primary screen, HEK293 cells, Fluo-4 calcium flux; Mas-related G-protein coupled receptor member X1 (Homo sapiens), Q96LB2; Fluo-4 calcium fluorescence, agonist mode; stronger effect = higher value; B-score at 10 µM; actives 0.44% (n = 310,000); AID 588627, 2011;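 active = calcium response B-score plate-corrected fluorescence ratio at least 3 library SD, with starting fluorescence B-score inside 5 SD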
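Assay system: MrgX1-expressing HEK293 cells / Amount: fifteen thousand cells per well / Doses: test compound in the initial addition of three / Timing: cells plated overnight, dye loaded 0.5 h 37 °C, 0.5 h room temperature / Technique: kinetic calcium dye fluorescence, Fluo-4 NW / Control set: positive and negative controls per plate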
RGS4 block = RGS4 inhibitors, primary screen, cell-based, HEK293 M3R inducible RGS4, calcium flux | AID 463165, 2010 | actives 0.45% (n = 310,000) | Fluo-4 calcium flux; stronger effect = higher value; triggered by carbachol at its EC20 | Regulator of G-protein signaling 4 (Homo sapiens), P49798 | B-score at 10 µM;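 active = B-score, a plate-corrected calcium signal, over three deviations above library mean, with baseline fluorescence within five deviations of library mean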;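 note: RGS4 expression induced by doxycycline in cells with stable M3 receptor; B-score is computed from the integrated fluorescence ratio over baseline after carbachol; higher B-score means a larger calcium signal and so more RGS4 inhibition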
Target sequence (P49798 whole entry, looked up): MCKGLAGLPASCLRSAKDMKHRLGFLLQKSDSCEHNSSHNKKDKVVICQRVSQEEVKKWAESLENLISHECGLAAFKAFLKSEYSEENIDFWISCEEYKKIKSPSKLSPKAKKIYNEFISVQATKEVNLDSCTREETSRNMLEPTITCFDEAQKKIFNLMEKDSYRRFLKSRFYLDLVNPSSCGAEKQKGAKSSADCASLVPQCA
MrgX1 PAM = positive allosteric modulators of MrgX1, primary screen, HEK293 cells, Fluo-4 calcium flux; B-score at 10 µM; actives 0.63% (n = 310,000); AID 588675, 2011; FDSS; stronger effect = higher value; Mas-related G-protein coupled receptor member X1 (Homo sapiens), Q96LB2;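 active = plate-corrected calcium response at least 3 library SD above typical, normal starting fluorescence, not activating the receptor alone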;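 note: compound read alongside a low EC10 to EC30 dose of BAM8-22 agonist; peak minus trough fluorescence over baseline measured at the second addition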
MrgX1 antag conf = MrgX1 receptor antagonists, duplicate retest, confirmation, HEK293 cells, Fluo-4 calcium flux. AID 602420, 2012. actives 19% (n = 2,300). remaining BAM8-22 calcium response % of control (stronger effect = lower value), % at 10 µM. BAM8-22 calcium flux; stronger effect = lower value. shares compounds with MrgX1 antagonist;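 active = remaining agonist calcium response no higher than 100% minus 3 SD of agonist-only control wells, with starting fluorescence near control levels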;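 note: agonist BAM8-22 given at a near maximal EC90 to ECmax level; peak minus minimum fluorescence divided by baseline after agonist addition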
HEK293 Ca flux = nonspecific calcium signal in parental HEK293, confirmation, counter-screen for MrgX1 antagonist project, parental HEK293 cells, Fluo-4 calcium flux. shares compounds with MrgX1 antagonist. Fluo-4 calcium fluorescence, FDSS. fluorescence ratio F(max-min)/F0 at 10 µM. actives 2% (n = 4,000). AID 624111, 2012;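 active = duplicate-averaged calcium fluorescence ratio at least three times the standard deviation of buffer wells, a nonspecific response in parental cells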
HEK293 Ca counter = calcium response in parental HEK293 cells, primary screen, counter-screen for MrgX1 allosteric activator project, cell-based, Fluo-4 calcium flux, duplicate. fluorescence ratio F(max-min)/F0 at 10 µM. actives 0.4% (n = 4,000). Fluo-4 fluorescence ratio; stronger effect = higher value. shares compounds with MrgX1 antagonist;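 active = calcium fluorescence ratio, averaged over duplicates, at least 3 SD of the buffer-well ratio, meaning a nonspecific response in receptor-free cells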;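 note: untransfected parental HEK293 lacking MrgX1 used as counterscreen for MrgX1 allosteric activators; fluorescence change taken during the second addition on a kinetic imager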
HEK293 Ca cntr2 = calcium response in parental HEK293 cells, primary screen, counter-screen for MrgX1 agonist project, cell-based, Fluo-4 calcium flux, duplicate, agonist mode; shares compounds with MrgX1 antagonist; Fluo-4 calcium fluorescence (FDSS); stronger effect = higher value; fluorescence ratio F(max-min)/F0 at 10 µM; actives 8.7% (n = 4,000);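 active = calcium fluorescence ratio at least three times the spread of buffer wells, meaning a non-specific response in parental cells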
An asterisk follows results filed as active; i = inactive; · = no result shown. Sampled rows, rich in hits. Any-hit rate of the full collection: about 3.5%.

SMILES	MrgX1 antagonist	RGS4 pot	MrgX1 ag	RGS4 block	MrgX1 PAM	MrgX1 antag conf	HEK293 Ca flux	HEK293 Ca counter	HEK293 Ca cntr2
CCN1CCN(C(=O)c2cnn3c(C(F)F)cc(-c4ccc(C)cc4)nc23)CC1	-8.5*	i	i	i	i	i	i	i	i
O=C(CNC(=S)NC(=O)c1ccccc1)c1ccccc1	i	i	i	i	i	·	·	·	·
Fc1ccc(COc2ccccc2C(=S)N2CCCC2)cc1	-5.4*	i	i	i	i	i	i	i	i
Clc1ccc(C(c2ccccc2)N2CCNCC2)cc1 (stereo not drawn)	-6.3*	i	i	i	i	i	i	i	i
COc1ccc(CNC(=O)CSc2nnnn2-c2ccccc2)cc1	-9.9*	i	i	i	i	i	i	i	i
c1ccc(-c2ccc(Oc3cc(N4CCOCC4)nc(-c4ccccc4)n3)cc2)cc1	i	i	i	i	i	·	·	·	·
CCn1c(/C=C/c2c(C)[nH]c3ccccc23)nc2ccccc2c1=O	-5.3*	i	i	i	i	i	i	i	i
COc1ccc(C(=O)N(C)Cc2ccccn2)cc1OC1CCN(C(C)C)CC1	-5.2*	i	i	i	i	i	i	i	i
O=C(Nc1cccnc1)c1cccc(S(=O)(=O)N2CCCCC2)c1	-6.4*	i	i	i	i	i	i	i	i
O=S(=O)(NC1c2cccc3cccc(c23)C1Sc1ncccn1)c1ccc(Cl)cc1 (stereo not drawn)	-4.7*	i	i	i	i	i	i	i	i
O=C1C(=O)N(CCCO)C(c2ccc(Br)cc2)/C1=C(\O)c1ccc(Br)cc1 (stereo not drawn)	i	i	i	i	i	·	·	·	·
O=C1CCCC2=C1C(c1ccccc1)C1C(=O)c3ccccc3C1=N2 (stereo not drawn)	i	i	i	i	i	·	·	·	·
CC1Sc2ccc(S(=O)(=O)N3CCC(C(=O)N(C)Cc4ccccc4)CC3)cc2NC1=O (stereo not drawn)	i	i	i	i	i	·	·	·	·
Cc1ccc(NCC(=O)Nc2c(C)n(C)n(-c3ccccc3)c2=O)cc1S(=O)(=O)N(C)C	i	i	i	i	i	·	·	·	·
Cc1cc(NC(=O)CSc2nc(=O)n3cc(Cl)ccc3n2)no1	-8.2*	i	i	i	i	73%*	i	i	i
COc1ccc(NC(=O)c2ccc(NC(=O)c3cccs3)cc2)cc1	i	i	i	i	i	·	·	·	·
COc1ccc(CSC2=CS(=O)(=O)c3ccccc3N2)cc1	i	i	i	i	i	·	·	·	·
CCOC(=O)C1CCN(C(=O)c2ccccc2CCc2ccccc2)CC1	i	i	i	i	i	·	·	·	·
Cc1ccccc1C(=O)NC(C(N)=O)P(=O)(OC(C)C)OC(C)C (stereo not drawn)	i	i	i	i	i	·	·	·	·
CSc1nnc2n(C)c3c(c(=O)n12)C1(CCCC1)Cc1ccccc1-3	i	i	i	i	i	·	·	·	·
O=C(CC(=O)c1ccccc1)Nc1cc([N+](=O)[O-])ccc1Cl	i	i	i	i	i	·	·	·	·
N#CCCN(Cc1ccccc1)C(=O)c1cccs1	i	i	i	i	i	·	·	·	·
COc1ccc2[nH]c3c(c2c1)CCN1C(=O)N([C@@H](C)C(=O)NCc2ccccc2)C(=O)[C@]31C	-8.6*	i	i	i	i	i	i	i	i
c1ccc(-n2nnnc2Cc2nnnn2-c2ccccc2)cc1	i	i	i	i	i	·	·	·	·
CCN(CCNC(=O)C1CCN(c2nnc(-n3cccc3)s2)CC1)c1ccccc1	i	i	i	i	i	·	·	·	·
SMILES	MrgX1 antagonist	RGS4 pot	MrgX1 ag	RGS4 block	MrgX1 PAM	MrgX1 antag conf	HEK293 Ca flux	HEK293 Ca counter	HEK293 Ca cntr2
CC[C@H](C)[C@@H](C(=O)NCCCCCCCCCCC(=O)N1CCN(C(=O)OC(C)(C)C)CC1)n1cc(CCCCCNC(=O)OC(C)(C)C)nn1	-13*	·	i	·	i	44%*	i	i	i
CCN1C(=O)[C@H]2[C@@H](c3ccc(C)cc3)N3C(=O)N(c4cccc(Cl)c4)C(=O)[C@@]3(Cc3ccccc3)[C@H]2C1=O	-5.2*	i	i	i	i	i	i	i	i
C=CCn1c(-c2ccc(S(=O)(=O)N3CCOCC3)cc2)csc1=Nc1ccccc1	-7.9*	i	i	i	i	i	i	i	i
CCOC(=O)c1sc(NC(=S)NC(=O)c2cccc(Cl)c2)c(C(=O)OCC)c1C	-4.9*	i	i	i	i	i	i	i	i
CC(=Nc1ccccc1C)C1=C(O)CSC1=O	-5.4*	i	i	i	i	i	i	i	i
CN(C)C(CNC(=O)c1ccc(NS(=O)(=O)c2ccc(F)cc2)cc1)c1ccco1 (stereo not drawn)	-6.1*	i	i	i	i	i	i	i	i
COc1cccc(NC(=O)CNC(=O)c2ccc(C)cc2)c1	-9.1*	i	i	i	i	i	i	i	i
CC(C)(C)c1ccc(OCCC(=O)OCC(=O)NC2CCS(=O)(=O)C2)cc1 (stereo not drawn)	-5.3*	i	i	i	i	i	i	i	i
CCOC(=O)C(C)Sc1nnc(NC(=O)c2ccc3c(c2)OCO3)s1 (stereo not drawn)	i	i	i	i	i	·	·	·	·
COc1ccc(-n2c(CNC(=O)c3cccs3)n[nH]c2=S)cc1	-4.8*	i	i	i	i	i	i	i	i
COc1cc(/C=C2/C(=N)N3N=C(C(C)C)SC3=NC2=O)ccc1OS(=O)(=O)c1ccccc1	i	i	i	i	i	·	·	·	·
